ChEMBL document CHEMBL4513216, “Probing the Open Global Health Chemical Diversity Library for Multistage-Active Starting Points for Next-Generation Antimalarials” (ACS Infect Dis, 2020)

Assay: Toxicity liver stage against HepG2, at 10uM
Type: cell-based
Parameters: test concentration 10 uM, cell line HepG2-A16-CD81EGFP
Settings: human, HepG2-A16-CD81EGFP cells; read-out: INHIBITION
Method in brief: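 Uninfected HepG2-A16-CD81EGFP cells, 3 × 10^3 per well, 1536-well, plated on prespotted compound at 10 μM final, parasite-free screening media added to match infected plates; puromycin 10 μM positive, DMSO 0.5% negative; run in parallel with 48 h PbLuc assay at 37 °C, 5% CO2; viability by CellTiter-Glo luminescence, normalized to controls.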

| Compound | cytotoxicity at 10 µM |
| --- | --- |
| CCCN1CCC(CC(=O)N2CC(C)(C)[C@@](C)(O)C2)CC1 | 2.65% |
| CCCNC(=O)c1cn(C(C)(C)C)c2ncccc12 | -0.317% |
| CNS(=O)(=O)c1ccc(CN2CCCC2c2ccc(F)cc2)cc1 (stereo not drawn) | 11.6% |
| O=C1NCC(C(=O)Nc2ncc(Cc3ccccc3F)s2)N1 (stereo not drawn) | -1.11% |
| CCc1nnc2n1CCN(C(=O)CCc1ccc3c(c1)OCO3)C2 | -2.62% |
| Cc1ccc(C)c2c(C)c(C(=O)NCC[S+](C)[O-])[nH]c12 (stereo not drawn) | 3.03% |
| CCN(C)c1ncnc2c1CCN(C(=O)c1ccno1)CC2 | -10% |
| O=C(Cn1ccnc1)N1CC[C@H](Oc2cccc(F)c2)[C@@H](O)CC1 | -0.59% |
| COCCN1CCOCC12CCN(C(=O)c1ccncc1)CC2 | -71.9% |
| Cc1nccc(-c2ccccc2)c1C(=O)N1CCC2(CC(=O)NC2=O)C1 (stereo not drawn) | -2.12% |
| C1CC(CO[C@@H]2CC[C@H]3[C@H]2OCCN3CC2CC2)CCO1 | 11.4% |
| Cc1cc(F)ccc1CN1CCCC2(C1)OCCO2 | -11.8% |
| O=C(c1cc(Cl)c2c(c1)OCO2)N1CCCC(n2cncn2)C1 (stereo not drawn) | -8.75% |
| CC(C)Sc1ncccc1C(=O)NCc1ccoc1 | -0.945% |
| Cc1cccc(CC(=O)NC2CCN(C(=O)NC(C)(C)C)CC2)c1 | -10.4% |
| CN(C)CCN1C(=O)C[C@@H]2[C@@H]1CCN2S(=O)(=O)c1ccccc1 | -7.52% |
| Cc1nc(COC(=O)c2cccc3c2OCCO3)no1 | 5.55% |
| O=C1NCCCC12CCN(c1nc3c(c(C(F)(F)F)n1)CCCC3)C2 (stereo not drawn) | -7.11% |
| CC(C)(C)OC(=O)N1CCCN(Cc2ccon2)c2ccccc21 | 11.1% |
| CCC(C)c1ccc(NC(=O)C2CCN(C(=O)COC)CC2)cc1 (stereo not drawn) | -3.16% |
| CC(C)c1nn(C)c(N(C)C)c1CNCc1cccnc1 | -4.6% |

| Compound | cytotoxicity at 10 µM |
| --- | --- |
| O=C(Nc1ccc(Cl)cn1)C1CCCN(Cc2ccccn2)C1 (stereo not drawn) | -10.5% |
| Cc1cc(CN(C)C(=O)NC2CCN(c3ncccn3)CC2)no1 | -12.8% |
| CO[C@H]1CCN(C(=O)c2cc(C)on2)C[C@@H]1Cc1ccccc1 | 4.06% |
| O=S(=O)(C1CC1)N1CCc2ncnc(-c3ccc(F)cc3)c2CC1 | -66.5% |
| CCn1nc2c(cc1=O)CN(CC(=O)Nc1nnc(C)s1)CC2 | -18.2% |
| Cc1occc1C(=O)N1CCCC(C2=Nc3ccccc3S(=O)(=O)N2)C1 (stereo not drawn) | 4.03% |
| CC(C)c1ccc(OCCC(=O)N2CCCN(C(N)=O)CC2)cc1 | -15.5% |
| CCn1ncc(CNc2[nH]cnc3nncc2-3)c1C | 2.76% |
| CSCCCN1CCN(c2ccc(Cl)cn2)CC1 | -5.52% |
| C[C@H]1CN2C[C@H](O)CC2CN1Cc1ccncc1 (stereo partly drawn) | -3.02% |
| O=C(CCc1ccccc1)N1CCn2cc(CN3CCCC3)nc2C1 | -1.66% |
| CCn1cc(NC(=O)NCC(C)O)cn1 (stereo not drawn) | -4.84% |
| Cc1ccc(S(=O)(=O)N2CCOc3ccccc32)cc1C(=O)O | -0.524% |
| CCNc1cc2c(nn1)CCN(C(=O)c1ccc(NC3CC3)nc1)C2 | -12.3% |
| COCc1nn(CC2CC2)c2c1CN(C(=O)c1ccno1)CC2 | 10.4% |
| COCCN(C)C(C(=O)O)c1ccc2ccccc2c1 (stereo not drawn) | 3.54% |
| COc1ccccc1/C=C/CNCC1CCc2nncn2C1 (stereo not drawn) | 3.91% |
| Cc1c(CN2CCCC(n3c(=O)oc4ccccc43)C2)cnn1C (stereo not drawn) | 6.62% |
| CN(Cc1ccccn1)C1CC2(CCN(Cc3cccnc3)CC2)C1 | 0.925% |
| COCC(=O)N1CCC(c2n[nH]c3nccnc23)CC1 | -8.38% |
| Cc1ccsc1[C@@H]1CCN(C(=O)CCOc2ccccc2)C[C@H]1O | -0.602% |

| Compound | cytotoxicity at 10 µM |
| --- | --- |
| CN(C(=O)COCc1ccccc1)C1CCN(CC2CCOC2)CC1 (stereo not drawn) | -3.7% |
| CCc1ncc(CN2CCOC(Cc3cccc(F)c3)C2)cn1 (stereo not drawn) | 0.0753% |
| Cc1ccc(C(C(=O)N(C)CCc2cn[nH]c2)N(C)C)cc1 (stereo not drawn) | 0.0341% |
| COc1cccc(C(=O)N2CC[C@@H]3[C@H](CC2)N(C)CCS3(=O)=O)c1 | -129% |
| Cc1cc(CN(C)C2CCCN(c3cccnn3)C2)on1 (stereo not drawn) | 16% |
| CCc1noc(C)c1C(=O)N1CCCN(Cc2csc(C)n2)CC1 | -2.81% |
| CN(C)C(=O)c1sc2ncccc2c1C1CNCCO1 (stereo not drawn) | 2.35% |
| FC(F)(F)C1CCc2nnc(CNCc3ccsc3)n2C1 (stereo not drawn) | 0.847% |
| Cc1ccc(Nc2nccc(C3CN(C(C)C)C3)n2)nc1 | -26.2% |
| CC(C)N(C)[C@@H]1CCN(Cc2nccs2)[C@H]1Cc1ccncc1 | -2.75% |
| Cc1ccccc1C1(CNC(=O)N2CCC(CC(N)=O)CC2)CC1 | 4.48% |
| CC(C)OCC(=O)N1CCCN(Cc2ccc(C#N)cc2)CC1 | -7.41% |
| CCN1C[C@@H]2[C@@H](OC)CCN(S(=O)(=O)c3ccccc3)[C@@H]2C1 | -2.7% |
| CC(C)OCCC(=O)Nc1cc(C(=O)N(C)C(C)C)ccc1Cl | -3.79% |
| CCS(=O)(=O)NC[C@]12COC[C@H]1CN(Cc1cccc(OC)c1)C2 | -6.23% |
| COC(=O)c1cccc(OCCn2nc(-c3cccs3)oc2=O)c1 | -6.56% |
| CCCN1Cc2cc(Br)ccc2OCC1=O | 3.72% |
| Cc1ccsc1C(=O)NCCCn1nc2ccccn2c1=O | -1.1% |
| CN(Cc1cc2n(n1)CCCNC2)Cc1ccno1 | 2.57% |
| Cn1cnc2c1CCN(Cc1csc(C3CCCCC3)n1)C2 | -3.36% |
| Cc1nsc(NC2CC(=O)N(C(C)(C)C)C2)n1 (stereo not drawn) | -8.52% |

| Compound | cytotoxicity at 10 µM |
| --- | --- |
| Cc1nc(CN2CC[C@@H](OCC3CC3)[C@@H]2Cc2cccnc2)cs1 | -4.38% |
| Cc1csc(C2(NCc3ccc(OCC(F)F)cc3)CCCC2)n1 | 2.15% |
| O=C(NCCCc1ccc(O)cc1)C1(O)Cc2ccccc2C1 | 1.6% |
| Cc1nc(CN2CCC(Oc3ccc(F)cc3C)(C(=O)O)CC2)co1 | 2.28% |
| CCSCCNC(=O)C(c1cccc(C)c1)N(C)C (stereo not drawn) | -23% |
| COc1cccc(OCC(=O)N(C)c2cccnc2)c1 | -2.66% |
| CC1CCCN(C(=O)c2csc(S(N)(=O)=O)c2)CC1 (stereo not drawn) | 1.52% |
| Cc1cc(CNC(=O)N2CCc3ccccc32)on1 | -3.57% |
| NC(=O)N1CCC2(CCN(Cc3cccc(F)c3)CC2)CC1 | -10.1% |
| Cc1ccc(C(=O)N2CCCC(n3cncn3)C2)o1 (stereo not drawn) | 4.35% |
| CCc1cc(C(=O)NCC2CCN(Cc3cccc(C#N)c3)C2)on1 (stereo not drawn) | 4.98% |
| CSc1cccc(CN(C)C(=O)c2ccc(C3CCCNC3)cc2)c1 (stereo not drawn) | -3.07% |
| Cc1ccc(F)c(NC(=O)NCCCn2nc3ccccn3c2=O)c1 | -13.3% |
| CCN(C)CC1CCN(C(=O)Nc2ccc(C)cc2)C1 (stereo not drawn) | 2.89% |
| CCC(NC(=O)NCC(=O)NC(C)C)c1cc(F)ccc1F (stereo not drawn) | 0.447% |
| CC(C)c1nc(C2CCCN(C(=O)Cc3cccnc3)C2)no1 (stereo not drawn) | -8.97% |
| O=c1c(S(=O)(=O)N2CCCC2)cccn1Cc1ccccc1Cl | 2.96% |
| Cc1cc(CN(C)Cc2ncc(-c3ccccc3)o2)no1 | -13.8% |
| Cc1ccc(CNC(=O)N2CCN(Cc3ccsc3)CC2)n1C | 9.58% |
| CC(c1cccc(O)c1)N(C)S(=O)(=O)c1cccnc1 (stereo not drawn) | 9.46% |
